Data set [1] in a line: Antipyroptotic activity in PMA-differentiated and LPS-primed human THP1 cells assessed as decrease in ATP-induced pyroptosis measured as LDH activity at 10 uM after 1 hrs by colorimetric assay. Particulars: THP-1, 1 h. The format is functional.
Data set [2] can be described thus: Cytotoxicity against human HK2 cells assessed as cell viability after 72 hrs by MTT assay. As to conditions: read-out: TC50. The format is cell-based, HK-2. Summed up: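 MTT viability assay in human renal epithelial HK-2 cells. TC50 defined as molar concentration lowering HK-2 viability by 50%.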
In general terms: Formazan colour is commonly taken as a measure of viable cells.

Data set [3] is described as follows: cysteamine reactivity assessed as second-order reaction rate constant in PBS at pH 7.4 and […] by DTNB spectrophotometric assay.

These results are taken from ChEMBL document CHEMBL3351787, “Electrophilic warhead-based design of compounds preventing NLRP3 inflammasome-dependent pyroptosis” (J Med Chem, 2014).

The inhibition is the change of the read-out against control, counted positive when it falls. As to `C=C(C(=O)OCC)C(O)c1ccccc1C` (stereo unspecified), the inhibition at 10 µM in data set [1] came out at 37.8%. Moreover, the CC50 at 72 h in data set [2] amounted to 56.7 µM.
The matching figures for `C=C(C(=O)OCC)C(O)c1cccc(Cl)c1` (stereo unspecified): 44.8% and 28.9 µM.
Taken in the same sequence, the figures for `C=C(C(=O)OCC)C(O)c1cc(Cl)cc(Cl)c1` (stereo unspecified) were 78.4% and 18.8 µM.
The matching figures for `C=C(C#N)C(O)c1c(Cl)cccc1Cl` (stereo unspecified): 51.5% and 16.3 µM.
As to `CCOC(=O)C(C)C(O)c1ccccc1Cl` (stereo unspecified), the inhibition at 10 µM in data set [1] was determined as 1.6%. In data set [2], the CC50 at 72 h stood at 75.5 µM.
The matching figures for `C=C(C(=O)OCC)C(C)O` (stereo unspecified): 59.6% and 22.5 µM.
The matching figures for `C=C(C(=O)OCC)C(O)c1ccccc1Br` (stereo unspecified): 53.7% and 55.9 µM.
Taken in the same sequence, the figures for `C=C(C#N)C(O)c1ccc(Cl)cc1Cl` (stereo unspecified) were 14.1% and 36.4 µM.
On to `C=C(C(=O)OCC)C(O)c1ccc(Cl)cc1Cl` (stereo unspecified), for which the inhibition at 10 µM in data set [1] is 72.4%. In data set [2], the CC50 at 72 h was found to be 70.5 µM.
The matching figures for `C=C(C#N)C(O)c1ccccc1Br` (stereo unspecified): 81.3% and 21.8 µM.
As for `C=C(C#N)C(O)c1ccccc1F` (stereo unspecified), the inhibition at 10 µM in data set [1] is 30.5%. In data set [2], the CC50 at 72 h was 12.9 µM.
`C=C(C#N)C(O)c1ccccn1` (stereo unspecified): in data set [1], the inhibition at 10 µM was 52.7%. The CC50 at 72 h in data set [2] is 20.5 µM.
As to `C=C(C#N)C(O)c1cccc2ccccc12` (stereo unspecified), the inhibition at 10 µM in data set [1] amounted to 53.5%. Also, the CC50 at 72 h in data set [2] worked out at 10.1 µM.
Take `C=C(C#N)C(O)c1ccccc1[N+](=O)[O-]` (stereo unspecified): the inhibition at 10 µM in data set [1] turned out to be 97.9%. For the same molecule, the CC50 at 72 h in data set [2] was 3.6 µM.
The matching figures for `CCOC(=O)/C(=C\I)C(O)c1ccccc1Cl` (stereo unspecified): 17.6% and 5.9 µM.
Consider `CCOC(=O)/C(=C/c1ccccc1)C(O)c1ccccc1Cl` (stereo unspecified), for which, in data set [1], the inhibition at 10 µM amounted to 55.5%. Besides, the CC50 at 72 h in data set [2] is greater than 100 µM.
The matching figures for `C=C(C(=O)OCC)C(O)c1ccccn1` (stereo unspecified): 54.3% and 53.4 µM.
The matching figures for `C=C(C(=O)OCC)C(O)C1CCCCC1` (stereo unspecified): 64.3% and greater than 100 µM.
`C=C(C(=O)CC)C(O)c1ccccc1Cl` (stereo unspecified): in data set [1], the inhibition at 10 µM was determined as 12.1%. In addition, the CC50 at 72 h in data set [2] turned out to be 1.9 µM. Moreover, the k2 in data set [3] came out at 7.16 M⁻¹ s⁻¹.
The matching figures for `C=C(C(=O)OCC)C(O)c1ccccc1OC` (stereo unspecified): 26.8%, 45.8 µM and 0.423 M⁻¹ s⁻¹.
As to `C=C(C(=O)OCC)C(O)c1ccc(Cl)cc1` (stereo unspecified), the inhibition at 10 µM in data set [1] turned out to be 50.5%. Further, the CC50 at 72 h in data set [2] was determined as 34.9 µM.
The matching figures for `CCOC(=O)/C(=C/I)C(O)c1ccccc1Cl` (stereo unspecified): 5.1% and 6.4 µM.
Turning to `C=C(C(=O)OCC)C(OCCC(=O)OCC)c1ccccc1Cl` (stereo unspecified), in data set [1], the inhibition at 10 µM came out at 58.3%. Moreover, in data set [2], the CC50 at 72 h is greater than 100 µM.
The matching figures for `C=C(C(=O)OCC)C(O)c1c(Cl)cccc1Cl` (stereo unspecified): 76.6% and 45.2 µM.
`C=C(C(=O)OCC)C(O)c1ccccc1` (stereo unspecified): the inhibition at 10 µM in data set [1] came to 45.8%. Further, the CC50 at 72 h in data set [2] came out at 64.5 µM. Also, the k2 in data set [3] came out at 0.524 M⁻¹ s⁻¹.
As for `C=C(C#N)C(O)c1ccccc1` (stereo unspecified), in data set [1], the inhibition at 10 µM turned out to be 54.1%. Moreover, the CC50 at 72 h in data set [2] came out at 22.3 µM.
As to `C=C(C(=O)NCCC)C(O)c1ccccc1Cl` (stereo unspecified), in data set [1], the inhibition at 10 µM was 31.2%. The CC50 at 72 h in data set [2] came to 83.5 µM. Moreover, the k2 in data set [3] is 0.126 M⁻¹ s⁻¹.
Regarding `CCOC(=O)/C(=C\c1ccccc1)C(O)c1ccccc1Cl` (stereo unspecified), the inhibition at 10 µM in data set [1] is 52.5%. For the same molecule, the CC50 at 72 h in data set [2] is greater than 100 µM. Besides, the k2 in data set [3] worked out at 0.588 M⁻¹ s⁻¹.
